Assay results gathered from unrelated publications.
Each line is one published result; the experiments were not run side by side.
Sample: plasma

`O=C(Nc1c(Cl)cncc1Cl)c1ccc(OC(F)F)c(OCC2CC2)c1` gave an AUC(0-inf) of 81.4 ng·h/mL (human; oral, 0.375 mg, multiple doses, once daily).
With `COc1ccc([C@@H]2CN(C(=O)[C@@H](O)CO)C[C@@]2(C)[C@@H](C)O)cc1OC1CN(c2ccc(C)cn2)C1` the AUC(0-inf) was 211 ng·h/mL (human; oral, 0.5 mg, single dose, healthy volunteers).
`C[C@@H](Oc1ccc(S(C)(=O)=O)cc1C(=O)N1C[C@@H]2C[C@]2(c2cc(C(F)(F)F)on2)C1)C(F)(F)F` has an AUC(0-inf) of 9.17 µM·h (human; oral, 25 mg, fasted, tablet).
`COc1ccc(-n2nc(C(N)=O)c3c2C(=O)N(c2ccc(N4CCCCC4=O)cc2)CC3)cc1` gave an AUC(0-inf) of 1630 ng·h/mL (male human; oral, 10 mg, single dose).
`CS(=O)(=O)CCC#N` has an AUC(0-inf) of 77000 ng·h/mL (human; oral, 100 mg, single dose, fasted).
For `COc1ccc(-n2nc(C(N)=O)c3c2C(=O)N(c2ccc(N4CCCCC4=O)cc2)CC3)cc1`, the AUC(0-inf) was 2530 ng·h/mL (human; oral, 10 mg, single dose, healthy volunteers).
The AUC(0-inf) of `CC(C)(O)c1ccccc1-c1ccc2[nH]c(/C=C/c3ccc(C(F)(F)F)cc3)nc2c1` is reported as 7820 ng·h/mL (male human; oral, 50 mg, single dose, fasted, healthy volunteers).
With `CCc1nc2c(C)cc(N3CCN(CC(=O)N4CC(O)C4)CC3)cn2c1N(C)c1nc(-c2ccc(F)cc2)c(C#N)s1` the AUC(0-inf) was 2400 ng·h/mL (human; oral, 60 mg, single dose, fed, healthy volunteers).
`CO[C@H]1CC[C@H](N2C(=O)CNc3ncc(-c4ccc(C(C)(C)O)nc4)nc32)CC1` has an AUC(0-inf) of 378 ng·h/mL (human; oral, 15 mg, patients).
`CCCOc1ccc([C@H]2CNC(=O)N2c2ccc3[nH]cnc3c2)cc1` gave an AUC(0-inf) of 2310 ng·h/mL (human; oral, 200 mg, single dose, fed, healthy volunteers).
`CO[C@H]1/C=C\C=C(/C)C(=O)NC2=CC(=O)C(NCCN(C)C)=C(C[C@@H](C)C[C@H](OC)[C@H](O)[C@@H](C)/C=C(\C)[C@@H]1OC(N)=O)C2=O` gave an AUC(0-inf) of 4140 ng·h/mL (human; intravenous, 27 mg/m², patients, infusion).
`CC(C)[C@](O)(c1ccc2cc(OC(F)F)c(OC(F)F)cc2c1)c1c[nH]nn1` gave an AUC(0-inf) of 84600 ng·h/mL (female human; oral, 750 mg, single dose).
`O=C(/C=C/c1cccc(S(=O)(=O)Nc2ccccc2)c1)NO` has an AUC(0-inf) of 86400 ng·h/mL (human; intravenous, 2000 mg/m², patients).
With `C[C@@H](Oc1ccc(S(C)(=O)=O)cc1C(=O)N1C[C@@H]2C[C@]2(c2cc(C(F)(F)F)on2)C1)C(F)(F)F` the AUC(0-inf) was 12.2 µM·h (human; oral, 25 mg, single dose).
For `C[C@@]1(c2cc(NC(=O)c3ccc(C#N)cn3)ccc2F)C=CSC(N)=N1`, the AUC(0-inf) was 2550 ng·h/mL (human; oral, 30 mg, single dose).
For `CC(C)(Sc1ccncc1-c1ccc(C#N)c2ccccc12)C(=O)O`, the AUC(0-inf) was 121 ng·h/mL (male human; oral, 5 mg, single dose, fasted, healthy volunteers).
`CC(C)n1cc(C#N)c2cc(-n3cc(C(=O)O)cn3)ccc21` has an AUC(0-inf) of 44300 ng·h/mL (human; oral, 200 mg, single dose, fasted, healthy volunteers).
`Cn1cc(-c2ccc(S(=O)(=O)[C@@H]3C[C@@H](C(=O)NC4(C#N)CC4)N(C(=O)C4(C(F)(F)F)CC4)C3)c(C(F)(F)F)c2)cn1` has an AUC(0-inf) of 12600 ng·h/mL (human; oral, 100 mg, single dose, fed).
`CC(=O)Oc1ccccc1C(=O)O` has an AUC(0-inf) of 7690 ng·h/mL (human; oral, 650 mg, healthy volunteers).
With `CN(C)CCCNC(=O)/C(=C/CCCCC(=O)NO)COc1cccc2ccccc12` the AUC(0-inf) was 37500 ng·h/mL (human; intravenous, 250 mg/m², single dose).
